# Experiments:
# P388 = assay: Cytotoxicity against murine P388 cells by MTT method; type: functional, cell-based; conditions: Mus musculus
# How it was run: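 In vitro growth inhibition of P-388 murine leukemia cells, read by MTT reduction; pseudolaric acid B served as positive control.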
# A549 = assay: Cytotoxicity against human A549 cells by SRB method; type: functional, cell-based
# How it was run: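 In vitro growth inhibition of A-549 human lung carcinoma cells, read by sulforhodamine B staining; pseudolaric acid B served as positive control.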
smiles,measurement,setting,value
COC(=O)C1=CC[C@@]23CC[C@@H]([C@@](C)(/C=C/C=C(\C)C(=O)O)OC2=O)[C@@]3(OC(C)=O)CC1 [PSEUDOLARIC ACID B],IC50,P388,3700 nM
CC[C@@]12C=CCN3CC[C@]4(C(=C(C(=O)OC)C1)Nc1cc5c(cc14)[C@H]1[C@@H](O5)[C@H](O)[C@]4(CC)CC(C(=O)OC)=C5Nc6c(cc(O)c(OC)c6OC)[C@@]56CCN1[C@H]46)[C@H]32 [CONOPHYLLIDINE],IC50,P388,25 nM
same,IC50,A549,44 nM
CC[C@H]1C[C@@H]2C[C@H]3c4[nH]c5cc([C@@H]6C[C@H]7C(C(=O)OC)[C@@H](Cc8c6[nH]c6ccccc86)N(C)C[C@H]7CC)c(OC)cc5c4CCN(C2)[C@@H]13 (stereo partly specified),IC50,P388,840 nM
same,IC50,A549,1100 nM
CC[C@H]1C[C@H]2CN3CCc4c([nH]c5cc([C@@H]6C[C@H]7C(C(=O)OC)[C@@H](Cc8c6[nH]c6ccccc86)N(C)C[C@H]7CC)c(OC)cc45)[C@](C(=O)OC)(C2)[C@H]13 (stereo partly specified) [ERVADIVARICATINE B],IC50,P388,360 nM
same,IC50,A549,430 nM
C/C=C1/CN(C)[C@@H]2Cc3c([nH]c4ccccc34)[C@H](c3cc4[nH]c5c(c4cc3OC)CCN3C[C@@H]4C[C@H](CC)[C@H]3[C@H]5C4)C[C@H]1C2C(=O)OC (stereo partly specified),IC50,P388,110 nM
same,IC50,A549,520 nM
CC[C@H]1C[C@@H]2C[C@H]3c4[nH]c5cc([C@@H]6C[C@H]7C(C(=O)OC)[C@@H](Cc8c6[nH]c6ccccc86)N(C)C[C@H]7CC)ccc5c4CCN(C2)[C@@H]13 (stereo partly specified),IC50,P388,430 nM
same,IC50,A549,260 nM

# Reference: ChEMBL document CHEMBL1139212, “Indole alkaloids from three species of the Ervatamia genus: E. officinalis, E. divaricata, and E. divaricata Gouyahua” (J Nat Prod, 2007)
